Data set [1] relates to Caco-2. Description: Cellular uptake in human Caco2 cells at 10 uM at 37 degC by fluorescence assay. It counts as ADME, cell-based. The following applies: caco-2, 10 µM, TDE = time-dependent effect. Summed up:
(§1)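 21-d polarised Caco-2 monolayers incubated with 10 μM in KRB (pH 7.4, 0.1% DMSO) at 37°C or 4°C. Sampled at 5, 10, 15, 30, 45, 60 and 90 min. Cells washed twice with ice-cold KRB and lysed in 1% Triton X-100. Lysate fluorescence read at ex 485/em 520 nm and normalised to BCA protein; mean ± SD, n = 3.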

The test system of data set [2] is Caco-2. Description: Cytotoxicity against human Caco2 cells assessed as cell viability at 1 to 100 uM up to 100 mins by MTT assay. The following applies: caco-2, 100 min. Format: cell-based. Summed up:
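Caco-2 monolayers exposed to 1–100 μM for up to 100 min; viability by MTT assay.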

The nature of data set [3]: Stability of the compound in MeCN/phosphate buffer assessed as compound remaining at pH 7.4 measured for 24 hrs by HPLC analysis. It counts as physicochemical. The following applies: pH 7.4, 24 h. The essentials: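 Solution at 0.01 mg/ml (stock) in 2% MeCN/phosphate buffer pH 7.4, held at 37°C for 24 h and injected hourly. Analysed by C18 reversed-phase HPLC with MeCN/pH 2.5 phosphate buffer gradient, 1.0 ml/min, column 37°C, detection 346 nm; remaining compound followed by peak area.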

The next data set deals with Huh-7. The data set can be described thus: Cytotoxicity against human HuH7 cells assessed as cell viability at 1 to 100 uM up to 24 hrs by MTT assay. It counts as cell-based. As to conditions: huh-7, 24 h; call rule not given here. The essentials: (§2)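 HUH-7 and SKGT-4 cells exposed up to 100 μM for up to 24 h; viability by MTT assay.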
(In general: Tetrazolium assays rely on reduction of a dye to a coloured formazan, in cell work by metabolically active cells.)

Data set [4] in a line: Cytotoxicity against human SKGT4 cells assessed as cell viability at 1 to 100 uM up to 24 hrs by MTT assay. It counts as cell-based. The following applies: skgt4, 24 h. Summed up: as §2
Data set [5] deals with Caco-2. Description: Cellular uptake in human Caco2 cells at 10 uM at 4 degC by fluorescence assay. Format: ADME, cell-based. As to conditions: caco-2, 10 µM, TDE = time-dependent effect. Summed up: as §1
The test system of data set [6] is Caco-2. Description: Cellular uptake in human Caco2 cells assessed as uptake rate measured per mg of protein at 1 to 100 uM at 4 to 37 degC after 20 mins by Eadie-Hofstee plot method. It counts as ADME, cell-based. The following applies: caco-2, 20 min. The essentials:
(§3)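 Caco-2 monolayers grown 21 d, exposed to 1–100 μM in bicarbonated Krebs-Ringer buffer (HEPES, pH 7.4, 0.1% DMSO) for 20 min at 37°C and 4°C. Washed twice with ice-cold KRB, lysed in 1% Triton X-100, fluorescence read at ex 485/em 520 nm and normalised to BCA protein. Active uptake = 37°C minus 4°C. Km/Vmax from Michaelis-Menten non-linear least squares fit, Eadie-Hofstee plot; n = 3.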

The nature of data set [7]: Cellular uptake in human Caco2 cells assessed as uptake rate at 1 to 100 uM at 4 to 37 degC after 20 mins by Eadie-Hofstee plot method. It counts as ADME, cell-based. As to conditions: Caco-2 cells. Summed up:
as §3

Data set [8] concerns Caco-2. Description: Cellular uptake in human Caco2 cells at 4 to 37 degC after 20 mins by fluorescence assay. Format: ADME, cell-based. As to conditions: caco-2, 20 min. Summed up:
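Uptake into 21-d Caco-2 monolayers over 20 min at 37°C and 4°C, in KRB pH 7.4 with 0.1% DMSO. Monolayers washed with ice-cold KRB and solubilised in 1% Triton X-100. Fluorescence read at ex 485/em 520 nm with BCA protein normalisation. Active part taken as the 37°C minus 4°C difference; n = 3.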

Data set [9] relates to Caco-2. The data set can be described thus: Cellular uptake in human Caco2 cells at 10 uM at 4 to 37 degC after 90 mins by fluorescence assay. It counts as ADME, cell-based. The following applies: caco-2, 1.5 h. The essentials: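 Caco-2 grown 21 d on 24-well plates as polarised monolayers; compound at 10 μM in bicarbonated Krebs-Ringer buffer (HEPES, pH 7.4) with 0.1% DMSO, at 37°C or 4°C, sampled 5–90 min. Washed twice with ice-cold KRB, lysed in 1% Triton X-100, lysate fluorescence read at ex 485/em 520 nm, normalised to BCA protein. Active uptake = 37°C minus 4°C; mean ± SD, n = 3.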

By Vmax is commonly meant the top rate of the reaction or transport when substrate is in excess. The term Km denotes the substrate concentration at which the rate is half of its maximum.

Each structure is given as a SMILES string.

`C[C@H](CCC(=O)O)[C@H]1CC[C@H]2[C@@H]3[C@@H](O)C[C@@H]4C[C@@H](Nc5ccc([N+](=O)[O-])c6nonc56)CC[C@]4(C)[C@H]3CC[C@]12C`: the Drug uptake result in the data set with Caco-2 [1] and with Caco-2 [5] was “tde” throughout. For the same molecule, the Activity result (in the data set on Caco-2 [2]; with Huh-7; in [4]) was “Non-toxic” each time. Further, the Stability entry in data set [3] is “Stable”.

For the molecule `C[C@H](CCC(=O)O)[C@H]1CC[C@H]2[C@@H]3CC[C@@H]4C[C@H](Nc5ccc([N+](=O)[O-])c6nonc56)CC[C@]4(C)[C@H]3C[C@H](O)[C@]12C`, the Drug uptake result in the data set with Caco-2 [1] is recorded as “tde”; in the data set on Caco-2 [8] it was “Dose-dependent effect”; in the data set with Caco-2 [5], “tde”. Moreover, the Activity result (in the data set on Caco-2 [2]; with Huh-7; in [4]) was “Non-toxic” in each case. The Vmax with Caco-2 [6] worked out at 1.8 nmol/min/mg. The Km at 20 min, up to 100 µM in data set [7] came to 28.2 µM.

For the molecule `O=[N+]([O-])c1ccc(NC2CCCCC2)c2nonc12`, the Drug uptake entry with Caco-2 [9] is reported as “Active”; in the data set on Caco-2 [8] it was “Dose-dependent effect”.
